Measured values published in paper PMC3240942 (Molecular cell, 2011).
Changes are numbered by the printed parent chain. Where no end group is shown, it is not given here.

How the values were obtained:
Sirt1 [1] = target: T1, Sirt1 (Mus musculus, UniProt Q923E4); settings: 2007, cited from earlier work; for reported Sirt1 activation: ref Howitz et al., 2003, Milne et al.
T1 sequence (Q923E4 1-737): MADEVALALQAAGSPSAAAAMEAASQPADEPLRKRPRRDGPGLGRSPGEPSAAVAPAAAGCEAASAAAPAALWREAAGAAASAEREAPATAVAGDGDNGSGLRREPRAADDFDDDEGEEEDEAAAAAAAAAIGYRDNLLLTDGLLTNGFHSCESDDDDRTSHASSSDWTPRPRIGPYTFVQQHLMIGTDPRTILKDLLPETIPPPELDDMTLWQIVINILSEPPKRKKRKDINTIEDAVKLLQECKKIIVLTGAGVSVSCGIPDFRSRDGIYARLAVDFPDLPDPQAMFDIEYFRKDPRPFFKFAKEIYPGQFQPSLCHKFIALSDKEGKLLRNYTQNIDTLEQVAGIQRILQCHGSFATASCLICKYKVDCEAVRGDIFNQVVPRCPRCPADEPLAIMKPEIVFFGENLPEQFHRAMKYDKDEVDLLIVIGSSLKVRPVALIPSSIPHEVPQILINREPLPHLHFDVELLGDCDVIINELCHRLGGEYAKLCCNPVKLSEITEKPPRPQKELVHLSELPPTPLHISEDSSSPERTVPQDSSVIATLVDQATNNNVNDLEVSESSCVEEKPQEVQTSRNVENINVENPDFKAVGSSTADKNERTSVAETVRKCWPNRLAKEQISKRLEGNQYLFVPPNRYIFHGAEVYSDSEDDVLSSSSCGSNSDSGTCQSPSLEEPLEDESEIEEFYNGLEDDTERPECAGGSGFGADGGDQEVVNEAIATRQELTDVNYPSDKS

Ac-H4 peptide = assay: Pull-down with streptavidin-immobilized Ac-H4 peptide; format: binding
Outline: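 Biotinylated peptide (mutant ESA or acetyl-H4) was bound to streptavidin agarose for 1 h at room temperature, washed, and held in PBS/1% Triton X-100. Beads (30 μl) took 2 μg GST-fused or His-tagged protein for 2 h at room temperature. Beads were washed with PBS/1% Triton/200 mM NaCl and eluted in β-ME SDS buffer at 95 °C for 10 min. Blots ran on 4–12% SDS-PAGE; biotin-only beads were the control.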

Sirt1 [2] = target: T1, Sirt1; assay: Lineweaver-Burk kinetics of Sirt1; format: biochemical; settings: Sirt1 substrate/cofactor, under our reaction conditions
Outline: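 His-Sirt1 (2 μg) was pre-incubated 5 min at room temperature in HEPES pH 7.0 buffer with mutant ESA peptide at 0, 60, 120 or 240 μM. Ac-K16 H4 fluorogenic dipeptide was varied at 500 μM NAD+, or NAD+ was varied at 100 μM substrate. Reactions ran 25 min at 37 °C and were stopped with nicotinamide developer; ex 355/em 460 nm, no-NAD+ blank subtracted. Triplicates. Kis/Kii came from a double-reciprocal noncompetitive model fit, Km from the same analysis, kcat from a Michaelis–Menten fit.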

Flag-p65 (NF-κB) = assay: Co-immunoprecipitation of Sirt1 with Flag-p65 in Hela cells; format: cell-based; settings: V5-tagged Sirt1
Outline: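 Transient co-transfection of HeLa cells with Flag-NF-κB p65 plus V5-tagged full-length or ΔESA Sirt1. p65 was pulled down with anti-Flag, and bound Sirt1 was detected by anti-V5 immunoblot alongside input levels.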

GST-Ac-p53 = assay: Pull-down of Sirt1 / core fragments with GST-Ac-p53; format: binding; settings: in vitro pull-down
Outline: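 In vitro pull-downs with GST-Ac-p53 or GST alone as negative control. Recombinant Flag-tagged full-length or ΔESA (a.a. 631-655 deleted) Sirt1 pulled down with anti-Flag, bound GST-Ac-p53 detected by GST immunoblot, and Sirt1 shown by Coomassie. Alternatively, core (a.a. 184-510) or Core-ESA with GST-Ac-p53 (2 μg each) in GST pull-down, bound core detected by Sirt1 immunoblot.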

[3] = tested on: Lys 382 acetylated-p53 (Ac-p53); assay: Deacetylation of Lys 382 acetylated-p53 by recombinant WT/mutant Sirt1; format: biochemical, mouse Sirt1; settings: recombinant Sirt1 2 μg, acetylated GST-p53 0.2 μg, 0.5 mM NAD+, pH 7.0, 37 °C; immunoblot
Outline: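 Recombinant His-tagged WT or C-terminally truncated/point-mutant mouse Sirt1 (2 μg) incubated with acetylated GST-p53 (0.2 μg) and 0.5 mM NAD+ in 50 mM HEPES pH 7.0, 1 mM DTT, 10 mM MgCl2, 200 mM NaCl plus protease/phosphatase inhibitors. Reactions ran at 37 °C for indicated times and were stopped with SDS sample buffer. Read-out: immunoblot with acetyl-K382 p53 antibody; loading checked by Coomassie, Ponceau S or Western blot.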

[4] = target: T2, Sirt1 deacetylase core (Core, a.a. 184-510) (mouse, UniProt Q923E4 184-510); assay: pull-down
T2 sequence (looked up): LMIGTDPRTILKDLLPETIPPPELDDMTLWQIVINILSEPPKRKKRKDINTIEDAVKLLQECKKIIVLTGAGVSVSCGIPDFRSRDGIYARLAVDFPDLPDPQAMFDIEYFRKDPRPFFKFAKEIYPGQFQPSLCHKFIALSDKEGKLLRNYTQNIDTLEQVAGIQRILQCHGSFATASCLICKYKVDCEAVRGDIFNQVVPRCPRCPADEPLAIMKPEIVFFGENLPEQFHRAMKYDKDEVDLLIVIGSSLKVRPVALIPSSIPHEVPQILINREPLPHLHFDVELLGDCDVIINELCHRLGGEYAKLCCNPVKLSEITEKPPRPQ

[5] = target: T3, Sirt1 fragment F1b (the Sirtuin domain, a.a. 236-490) (mouse, UniProt Q923E4 236-490); assay: pull-down
T3 sequence (looked up): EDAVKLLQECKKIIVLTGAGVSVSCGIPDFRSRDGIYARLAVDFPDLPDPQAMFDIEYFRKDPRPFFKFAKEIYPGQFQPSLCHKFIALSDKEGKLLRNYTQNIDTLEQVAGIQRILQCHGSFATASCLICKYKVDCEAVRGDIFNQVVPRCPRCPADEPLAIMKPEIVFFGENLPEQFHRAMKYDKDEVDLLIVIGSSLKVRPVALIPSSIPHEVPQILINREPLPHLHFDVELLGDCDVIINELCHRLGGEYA

Q: Which “reported Sirt1 activation” value (Sirt1 [1]) does the source give for Oc1ccc(/C=C/c2cc(O)cc(O)c2)cc1 [resveratrol, reference compound] here?
A: reported to activate Sirt1

Q: Which “binding to Ac-H4 peptide” value (Ac-H4 peptide) does the source give for “GST-ESA: ESA fused to GST (QYLFVPPNRYIFHGAEVYSDSEDDV; also: fused to GST, end not given here)” here?
A: not to either GST-ESA or GST alone

Q: With O=C(Nc1ccccc1-c1cn2c(CN3CCNCC3)csc2n1)c1cnc2ccccc2n1 [SRT1720, reference compound] as the molecule, how does the “reported Sirt1 activation” value (Sirt1 [1]) read?
A: reported to activate Sirt1

Q: Which Km (Sirt1 [2]) does the source give for NC(=O)c1ccc[n+]([C@@H]2O[C@H](COP(=O)([O-])OP(=O)(O)OC[C@H]3O[C@@H](n4cnc5c(N)ncnc54)[C@H](O)[C@@H]3O)[C@@H](O)[C@H]2O)c1 [NAD^+, reference compound] here?
A: 203 µM

B1: WT Sirt1: wild-type full-length Sirt1 (protein)
chain: T1 sequence (Q923E4 1-737)
modifications: left off: His tag, end not stated, kept
Q: Which results are given for B1?
A: co-immunoprecipitation with Flag-p65 (Flag-p65 (NF-κB)): readily co-immunoprecipitated with Flag-p65; binding to Ac-H4 peptide (Ac-H4 peptide): Ac-H4 peptide bound to full-length Sirt1

B2: Core-ESA: ESA region attached to the deacetylase core (protein)
chain: LMIGTDPRTILKDLLPETIPPPELDDMTLWQIVINILSEPPKRKKRKDINTIEDAVKLLQECKKIIVLTGAGVSVSCGIPDFRSRDGIYARLAVDFPDLPDPQAMFDIEYFRKDPRPFFKFAKEIYPGQFQPSLCHKFIALSDKEGKLLRNYTQNIDTLEQVAGIQRILQCHGSFATASCLICKYKVDCEAVRGDIFNQVVPRCPRCPADEPLAIMKPEIVFFGENLPEQFHRAMKYDKDEVDLLIVIGSSLKVRPVALIPSSIPHEVPQILINREPLPHLHFDVELLGDCDVIINELCHRLGGEYAKLCCNPVKLSEITEKPPRPQQYLFVPPNRYIFHGAEVYSDSEDDV
modifications: left off: His tag, end not stated, kept
Q: With B2 as the molecule, how does the “binding to GST-Ac-p53” value (GST-Ac-p53) read?
A: increases the deacetylase core-Ac-p53 interaction

Q: What about the “binding to Ac-H4 peptide” value (Ac-H4 peptide) of the same molecule?
A: increases the deacetylase core-Ac-H4 interaction

Q: What about the “deacetylase activity against Ac-p53” value [3] of the same molecule?
A: restored deacetylase activity

B3: Core-GPDR: GPDR-mutated ESA region attached to the Core (protein)
chain: B2 chain with G341P, D347R
Q: With B3 as the molecule, how does the “binding to Ac-H4 peptide” value (Ac-H4 peptide) read?
A: interacted poorly with the Ac-H4 peptide

B4: deacetylase core: a.a. 184-510 of Sirt1 (protein)
chain: T2 sequence (looked up)
modifications: left off: His tag, end not stated, kept
Q: For B4, which “deacetylase activity against Ac-p53” value [3] is on record?
A: no catalytic activity

Q: Which results are given for QYLFVPPNRYIFHGAEVYSDSEDDV (peptide, UniProt Q923E4 631-655, looked up, also: biotin-tagged, position not given here) [ESA peptide (biotin-tagged peptide of the region essential for Sirt1 activity, a.a. 631-655)]?
A: binding result [4]: binds; binding result [5]: binds

B5: AROS: Active Regulator of Sirt1 (protein, UniProt Q86WX3 1-136, looked up)
Active regulator of SIRT1: MSAALLRRGLELLAASEAPRDPPGQAKPRGAPVKRPRKTKAIQAQKLRNSAKGKVPKSALDEYRKRECRDHLRVNLKFLTRTRSTVAESVSQQILRQNRGRKACDRPVAKTKKKKAEGTVFTEEDFQKFQQEYFGS
Q: With B5 as the molecule, how does the “effect on Sirt1 activity” value (Sirt1 [1]; binds to N-terminal domain of Sirt1, ref Kim et al.) read?
A: activates its activity
